From ChEMBL document CHEMBL5653614, “Rescue of fragile X syndrome phenotypes in Fmr1 KO mice by the small-molecule PAK inhibitor FRAX486” (Proc Natl Acad Sci U S A, 2013) come the findings set out here.

Activity calls are given as the source filed them. The rule behind the calls is not given here.

In data set [1] the target is Serine/threonine-protein kinase PAK 2 (Homo sapiens, UniProt Q13177). In words: Inhibition of PAK2 (unknown origin) by Z'-LYTE functional assay. An outline of the steps: (§1)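 Full-length PAK isoforms phosphorylating an optimized peptide substrate in a Z-LYTE biochemical kinase assay, 10-point inhibitor titration. Duplicates (n = 2, mean ± SEM) plotted semilog; IC50 from a variable-slope sigmoidal dose–response fit.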
Serine/threonine-protein kinase PAK 2, sequence (Q13177 whole entry, canonical isoform): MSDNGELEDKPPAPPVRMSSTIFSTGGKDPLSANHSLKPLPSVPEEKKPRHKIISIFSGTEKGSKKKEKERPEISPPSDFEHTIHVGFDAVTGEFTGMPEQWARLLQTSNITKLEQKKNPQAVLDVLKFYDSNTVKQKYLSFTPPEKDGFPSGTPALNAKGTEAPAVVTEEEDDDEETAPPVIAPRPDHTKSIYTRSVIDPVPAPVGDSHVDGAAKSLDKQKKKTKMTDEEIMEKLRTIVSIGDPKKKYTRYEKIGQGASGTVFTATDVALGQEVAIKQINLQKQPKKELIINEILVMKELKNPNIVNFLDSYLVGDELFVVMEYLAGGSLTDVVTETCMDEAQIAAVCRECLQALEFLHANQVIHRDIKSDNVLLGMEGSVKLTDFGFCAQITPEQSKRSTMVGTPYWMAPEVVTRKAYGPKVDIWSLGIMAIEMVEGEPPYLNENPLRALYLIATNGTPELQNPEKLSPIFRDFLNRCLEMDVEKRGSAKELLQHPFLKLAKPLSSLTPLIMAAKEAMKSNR

Data set [2] concerns the target Serine/threonine-protein kinase PAK 3 (Homo sapiens, UniProt O75914). In words: Inhibition of PAK3 (unknown origin) by Z'-LYTE functional assay. A digest of the protocol: as §1
Data set [3] in a line: Drug concentration in FVB.129P2 mouse brain at 20 mg/kg,sc and measured after 1 hrs by LC-MS/MS analysis. The settings on record: read-out: Ct. It counts as ADME, organism-based. An outline of the steps: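 WT FVB.129P2 mice got one s.c. injection of 20 mg/kg (2 mg/mL in 20% hydroxypropyl-β-cyclodextrin). Blood and forebrain were collected at time points from 15 min to 24 h. Forebrain was weighed, snap-frozen and homogenized in 2 volumes of cold PBS. Drug quantified by LC-MS/MS. n = 2–3, mean ± SEM.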

The test system of data set [4] is Mus musculus. In words: Protective activity in Fmr1 knockout FVB.129P2-Fmr1tm1Cgr/J mouse assessed as decrease in apical dendritic spine density in layer II/III pyramidal neurons segment 3 at 20 mg/kg, sc and measured after 8 hrs by Golgi-Cox technique analysis. It counts as functional, organism-based. An outline of the steps: (§2)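 Adult male WT and Fmr1 KO FVB mice given 20 mg/kg s.c. or vehicle; brains collected 8 h later and Golgi stained. Apical dendrites of layer II/III pyramidal neurons in temporal cortex, originating 50–100 µm from the soma, were divided into ten 10-µm segments and spines counted. 40–60 neurons from 4–6 mice per group; one-way ANOVA.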

The subject of data set [5] is Mus musculus. The data set is described as follows: Protective activity in Fmr1 knockout FVB.129P2-Fmr1tm1Cgr/J mouse assessed as decrease in apical dendritic spine density in layer II/III pyramidal neurons segment 1 at 20 mg/kg, sc and measured after 8 hrs by Golgi-Cox technique analysis. It counts as functional, organism-based. An outline of the steps: as §2
Data set [6] relates to Mus musculus. In words: Protective activity in Fmr1 knockout FVB.129P2-Fmr1tm1Cgr/J mouse assessed as decrease in apical dendritic spine density in layer II/III pyramidal neurons segment 6 at 20 mg/kg, sc and measured after 8 hrs by Golgi-Cox technique analysis. It counts as functional, organism-based. An outline of the steps: as §2
Data set [7] deals with Mus musculus. In words: Protective activity in Fmr1 knockout FVB.129P2-Fmr1tm1Cgr/J mouse assessed as decrease in apical dendritic spine density in layer II/III pyramidal neurons segment 7 at 20 mg/kg, sc and measured after 8 hrs by Golgi-Cox technique analysis. It counts as functional, organism-based. A digest of the protocol: as §2
Data set [8] relates to Mus musculus. The data set is described as follows: Protective activity in Fmr1 knockout FVB.129P2-Fmr1tm1Cgr/J mouse assessed as decrease in apical dendritic spine density in layer II/III pyramidal neurons segment 9 at 20 mg/kg, sc and measured after 8 hrs by Golgi-Cox technique analysis. It counts as functional, organism-based. A digest of the protocol:
as §2

Data set [9] relates to Mus musculus. In words: Protective activity in Fmr1 knockout FVB.129P2-Fmr1tm1Cgr/J mouse assessed as change in basal dendritic spine density in cortical neuron at 20 mg/kg, sc and measured after 8 hrs by Golgi-Cox technique analysis. The settings on record: Cortical neurone. It counts as functional, organism-based.
Data set [10] has as its system Mus musculus. In words: Protective activity in Fmr1 FVB.129P2-Pde6b+ Tyr c-ch/AntJ wild type mouse assessed as change in basal dendritic spine density in cortical neuron at 20 mg/kg, sc and measured after 8 hrs by Golgi-Cox technique analysis. It counts as functional, organism-based. The settings on record: Cortical neurone.
For data set [11], the system named is Mus musculus. In words: Anti-seizure activity against 124dB loud auditory stimulus induced Fmr1 knockout FVB.129P2-Fmr1tm1Cgr/J mouse model of audiogenic seizure assessed as decrease in sound-induced wild running at 10 mg/kg,sc for 8 hrs followed by audiogenic seizure induction by audiogenic seizure assay (Rvb=100%). It counts as functional. Also on record: scale not given: the % may be the effect or the level left. An outline of the steps:
(§3)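 Adult male mice (10–17 wk). Single s.c. dose (0, 10, 20 or 30 mg/kg) in 20% (wt/vol) hydroxypropyl-β-cyclodextrin vehicle; AGS induced 8 h later. Mouse acclimated 2 min in a clear acrylic two-chamber box, then exposed to a 124 dB sound. Scored as percentage of animals showing each sequential phase (wild running, seizure, death by respiratory arrest); χ2 test against vehicle.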

Data set [12] has as its system Mus musculus. In words: Anti-seizure activity against 124dB loud auditory stimulus induced Fmr1 knockout FVB.129P2-Fmr1tm1Cgr/J mouse model of audiogenic seizure assessed as decrease in sound-induced wild running at 20 mg/kg,sc for 8 hrs followed by audiogenic seizure induction by audiogenic seizure assay (Rvb=100%). It counts as functional. On the set-up: scale not given: the % may be the effect or the level left. An outline of the steps:
as §3

Data set [13] relates to Mus musculus. In words: Anti-seizure activity against 124dB loud auditory stimulus induced Fmr1 knockout FVB.129P2-Fmr1tm1Cgr/J mouse model of audiogenic seizure assessed as decrease in sound-induced seizure at 10 mg/kg,sc for 8 hrs followed by audiogenic seizure induction by audiogenic seizure assay (Rvb=100%). Also on record: scale not given: the % may be the effect or the level left. It counts as functional. An outline of the steps:
as §3

Data set [14] relates to Mus musculus. In words: Anti-seizure activity against 124dB loud auditory stimulus induced Fmr1 knockout FVB.129P2-Fmr1tm1Cgr/J mouse model of audiogenic seizure assessed as decrease in sound-induced seizure at 30 mg/kg,sc for 8 hrs followed by audiogenic seizure induction by audiogenic seizure assay (Rvb=100%). It counts as functional. On the set-up: scale not given: the % may be the effect or the level left. An outline of the steps: as §3

Data set [15] concerns Mus musculus. The data set is described as follows: Protective activity in Fmr1 knockout FVB.129P2-Fmr1tm1Cgr/J mouse model of Fragile X syndrome assessed as decrease in horizontal movements at 20 mg/kg, sc for 5 days and measured for 30 mins by open field assay. It counts as functional, organism-based. The settings on record: time 5.0 day. An outline of the steps: (§4)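 Adult male WT and Fmr1 KO mice dosed s.c. at 20 mg/kg or vehicle for 5 d; tested 4–5.5 h after dosing. Single mouse in a novel open field for 30 min, tracked by infrared sensors in 1-min bins; bar-graph values averaged over minutes 18–30. Mice beyond 2 SD in total distance, or immobile for 5 consecutive minutes, were excluded.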

Data set [16] has as its system Mus musculus. In words: Protective activity in Fmr1 knockout FVB.129P2-Fmr1tm1Cgr/J mouse model of Fragile X syndrome assessed as decrease in stereotypy count at 20 mg/kg, sc for 5 days by open field assay. The settings on record: time 5.0 day. It counts as functional, organism-based. A digest of the protocol:
as §4

The test system of data set [17] is Mus musculus. In words: Protective activity in FVB.129P2-Pde6b+ Tyr c-ch/AntJ wild type mouse assessed as decrease in time spent in moving at 20 mg/kg, sc for 5 days and measured for 30 mins by open field assay. It counts as functional, organism-based. Conditions: time 5.0 day. An outline of the steps: as §4
Data set [18] deals with Mus musculus. The data set is described as follows: Protective activity in Fmr1 knockout FVB.129P2-Fmr1tm1Cgr/J mouse model of Fragile X syndrome assessed as motor coordination at 20 mg/kg, sc and measured for 4 to 5.25 hrs by rotarod test. It counts as functional, organism-based. Conditions: time 4-5.25 hrs. A digest of the protocol: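 Adult male Fmr1 KO mice (FVB background, 10–17 wk old) got FRAX486 s.c. at 20 mg/kg as a 2 mg/mL solution in 20% (wt/vol) hydroxypropyl-β-cyclodextrin; vehicle-only controls. Rotarod was run 4–5.5 h after dosing. Latency to fall or jump off the rotating cylinder was recorded, with a maximum of 3 min. Three trials 30–40 min apart were averaged per mouse.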
Background: In the rotarod test animals must keep their balance on a rotating rod.

Data set [19] in a line: Toxicity in FVB.129P2-Pde6b+ Tyr c-ch/AntJ wild type mouse assessed as body weight change at 20 mg/kg,sc for 21 days. It counts as organism-based. The settings on record: in vivo, 504 h, time 21 day.

As usually defined, the IC50 is the point on the concentration scale where inhibition reaches its midpoint.

Serine/threonine-protein kinase PAK 3, sequence (O75914 whole entry): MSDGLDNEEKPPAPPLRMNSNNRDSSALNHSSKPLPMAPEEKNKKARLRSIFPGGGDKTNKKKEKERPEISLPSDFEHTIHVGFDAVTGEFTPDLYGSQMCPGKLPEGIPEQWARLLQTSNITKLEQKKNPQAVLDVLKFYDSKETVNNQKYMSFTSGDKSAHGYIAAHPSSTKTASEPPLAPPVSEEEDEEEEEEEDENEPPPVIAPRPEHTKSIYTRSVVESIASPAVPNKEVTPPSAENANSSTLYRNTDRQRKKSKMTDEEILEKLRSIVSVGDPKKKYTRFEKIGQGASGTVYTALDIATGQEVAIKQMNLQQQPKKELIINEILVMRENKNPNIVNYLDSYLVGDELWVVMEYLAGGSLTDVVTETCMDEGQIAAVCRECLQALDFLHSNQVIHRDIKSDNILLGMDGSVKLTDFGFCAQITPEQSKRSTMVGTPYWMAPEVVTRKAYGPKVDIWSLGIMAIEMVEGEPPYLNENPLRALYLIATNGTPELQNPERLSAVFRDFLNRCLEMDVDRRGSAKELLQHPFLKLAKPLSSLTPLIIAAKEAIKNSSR

On to `CCn1c(=O)c(-c2ccc(Cl)cc2Cl)cc2cnc(Nc3ccc(N4CCNCC4)c(F)c3)nc21`, for which the 50% inhibitory concentration (IC50) is 39.5 nM in [1] and 55.3 nM in [2]. Moreover, in data set [3], the concentration at 1 h was 155 ng/g. Besides, the result in the data set with Mus musculus [4], with Mus musculus [15], in the data set on Mus musculus [16] and with Mus musculus [17] was Active. The result in the data set with Mus musculus [5], with Mus musculus [6], in the data set on Mus musculus [7], in the data set on Mus musculus [8], with Mus musculus [9] and in the data set with Mus musculus [10] was inactive. In addition, in the data set with Mus musculus [18], the result was inactive. For the same molecule, the Activity with Mus musculus [11] is 80%; in the data set on Mus musculus [12], 25%; in the data set with Mus musculus [13], 80%; with Mus musculus [14] it was 0%; in [19] it was “Non-Toxic”.
